PAD4 FP inh: human PAD4 inhibitors, primary screen, biochemical, fluorescence polarization, 1536-well format; Protein-arginine deiminase type-4 (Homo sapiens), Q9UM07; recombinant PAD4, RCA probe fluorescence polarization; inhibition, % at 6.36 µM; 330,000 tested, 0.41% active; AID 485272, 2010;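 active = percent inhibition above a cutoff equal to the mean of all tested compounds plus 3 SD, cut at about 15% in these data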;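 also: 0% = PAD4 with RCA probe and DMSO and 100% = probe without PAD4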
HTRA1 inh: HTRA1 serine protease inhibitors, primary screen, biochemical, fluorescence polarization, HTS | recombinant HTRA1, FP-rhodamine activity-based probe | Q92743 | inhibition, % at 5.96 µM | 340,000 tested, 0.5% active; in the data active = inhibition above about 36%;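 also: 0% = enzyme with DMSO and 100% = wells lacking enzyme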
Target sequence (Q92743 whole entry, looked up): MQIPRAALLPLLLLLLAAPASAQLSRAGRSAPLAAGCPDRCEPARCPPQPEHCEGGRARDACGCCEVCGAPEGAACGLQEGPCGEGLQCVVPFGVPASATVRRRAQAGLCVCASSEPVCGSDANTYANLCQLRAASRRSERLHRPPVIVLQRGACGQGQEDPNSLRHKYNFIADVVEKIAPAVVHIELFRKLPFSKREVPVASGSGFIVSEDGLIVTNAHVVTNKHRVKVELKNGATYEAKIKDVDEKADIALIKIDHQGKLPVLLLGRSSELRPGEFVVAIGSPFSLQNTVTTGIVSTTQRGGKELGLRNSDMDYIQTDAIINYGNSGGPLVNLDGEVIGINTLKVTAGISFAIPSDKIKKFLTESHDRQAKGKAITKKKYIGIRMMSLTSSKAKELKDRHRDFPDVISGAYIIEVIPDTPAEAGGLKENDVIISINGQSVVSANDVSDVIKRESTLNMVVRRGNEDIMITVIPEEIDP
TDP2 absorb: human TDP2 enzyme inhibitors, primary screen, biochemical, epi absorbance, recombinant enzyme; T5PNP hydrolysis, p-nitrophenol absorbance 415 nm; inhibition, % at 12.8 µM; 370,000 tested, 0.34% active;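 active = inhibition above the mean of all tested compounds plus 3 SD, set per campaign, cut at about 25% in these data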;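 also: 0% = DMSO with enzyme and 100% = buffer with substrate but no TDP2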
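Test system: Human TDP2 enzyme | Reagent: 5 mM T5PNP | Compound dosing: 12.8 µM single point, 1% DMSO | Incubation: Enzyme reaction with compound for 2 h at 37 °C | Technique: p-Nitrophenol epi absorbance | Read-out: % inhibition relative to enzyme-containing and enzyme-free wells | Benchmarks: High control without enzyme, low control DMSO plus TDP2 | Replicates: Singlicate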
SIAE primary: human SIAE inhibitors, primary screen, biochemical, fluorescence polarization, FP-Rh probe, 1536-well HTS | 370,000 tested, 0.69% active | inhibition, % at 9.66 µM | SIAE FP-Rh probe binding;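 active = inhibition above a cutoff: mean of compounds within the control limits plus 3 SD of those, cut at about 17% in these data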;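 also: 0% = plate median of compound wells and 100% = probe without SIAE protein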
mABHD4 FP: ABHD4 inhibitors, primary screen, biochemical, fluorescence polarization, mouse | (Lyso)-N-acylphosphatidylethanolamine lipase (Mus musculus), Q8VD66 | inhibition, % at 8.92 µM | purified mABHD4, FP-Rh probe fluorescence polarization | 370,000 tested, 0.54% active;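 active = inhibition exceeding the mean over every tested compound plus 3 SD, cut at about 30% in these data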;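 also: 0% = plate median of compound wells and 100% = S159A mutant with DMSO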
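Assay system: mouse ABHD4 enzyme, wild type / Also added: fluorescent activity-based probe FP-Rh / Doses: single nominal dose of 8.92 µM, 0.89% DMSO final / Timing: 45 min compound pre-incubation plus 60 min probe step, 25 °C / Signal: FP readout, ex 525 nm / em 598 nm / Control set: S159A mutant/DMSO as 100%, compound-well median as 0%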
TCR CD3 inh: inhibitors of human TCR-CD3 interaction, primary screen, biochemical, fluorescence, TAMRA-labeled TCR probe. T-cell receptor (TCR). inhibition, % at 9.4 µM. 360,000 tested, 0.37% active. AID 651800, 2012; in the data active = inhibition above about 19%;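 also: recombinant mutant TCR 2C K166C tagged with TAMRA read by polarization; 0% = receptor in buffer alone and 100% = receptor with positive control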
TDP2 confirm: human TDP2 enzyme inhibitors, retest, confirmation, biochemical, epi absorbance, recombinant enzyme; AID 743263, 2014; inhibition, % at 12.8 µM; 1,100 tested, 22% active; shares compounds with TDP2 absorb; absorbance read-out; in the data active = inhibition above about 25%;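 also: 0% = vehicle with enzyme and 100% = no enzyme buffer only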
* marks the source's active call; other numbers are inactive results; · = no result given. An excerpt weighted towards active compounds, which were near 2% of everything screened.

SMILES	PAD4 FP inh	HTRA1 inh	TDP2 absorb	SIAE primary	mABHD4 FP	TCR CD3 inh	TDP2 confirm
COc1cc(CN2C[C@@H](CO)O[C@@H](n3cnc4c(NC5CC5)ncnc43)C2)cc(OC)c1OC	·	·	-6	1	0	1	·
CCOc1cc(/C=N/NC(=O)c2cccnc2)ccc1OCC(N)=O	-3	-4	9	-3	-2	2	·
CCOC1=NC(=C(c2ccccc2)c2ccccc2)OC1=O	·	2	8	2	10	0	·
COc1cc(CN2CCC(C(=O)N3CCN(c4ccccc4F)CC3)CC2)cc(OC)c1O	-3	1	-3	-3	16	0	·
CCCCOC(=O)/C=C\C(=O)NC(N)=O	-2	3	26*	-3	9	0	2
COc1ccc(S(=O)(=O)N2CCN(C(=O)CN3C(=O)NC(C)(C)C3=O)CC2)cc1	2	3	-10	4	5	3	·
COc1ccc2nc(NC(=O)CSc3ccccc3)sc2c1	-2	-35	26*	2	-9	-1	5
Nc1cc(-c2ccccc2)ccc1O	-1	19	-13	5	28	-3	·
O=C(O)c1ccc(CSc2ncn[nH]2)cc1	-1	-8	5	3	1	6	·
O=C1NC(=O)/C(=C/c2ccccc2OCc2ccccc2)S1	-6	-51	25*	-20	-31	7	12
Cc1ccc(C)c(CN2CCSCC2)c1	-9	3	26*	-6	13	-2	4
CCCN(CCC)CCc1cccc2c1CC(=O)N2	·	·	3	1	8	·	·
O=C(O)CN1C(=O)/C(=C/c2ccc(SCc3ccccc3)o2)SC1=S	·	-6	26*	-10	6	2	3
CC[C@H](C)[C@H](NC(N)=O)C(=O)NCCc1ccc(OC)c(OC)c1	-2	9	25*	-5	2	-6	11
COc1ccc(NC(=O)CN(C)S(=O)(=O)c2ccc(Br)s2)cc1	-2	-3	25*	2	-3	-1	1
NC1=C(Cl)C(=O)c2ccc(S(N)(=O)=O)cc2C1=O	·	11	76*	-4	13	-2	74*
O=C(C1=C(O)C(=O)N(CC2CCCO2)C1c1cccc(O)c1)c1ccco1 (centres undefined)	-5	-3	27*	5	13	10	10
O=C1c2ccccc2C(=O)C12OC2c1cccc2ccccc12 (centres undefined)	-15	4	73*	5	7	-2	76*
O=C(Nc1nc(-c2ccco2)c(-c2ccco2)s1)c1c(F)cccc1Cl	-12	26	4	-7	5	7	·
O=C(c1cccc(S(=O)(=O)N2CCN(c3ccccc3)CC2)c1)N1CCN(c2ccccc2O)CC1	-2	-1	29*	16	5	7	6
CCN1CCN(c2sc(S(=O)(=O)CC)nc2S(=O)(=O)c2ccc(C)cc2)CC1	·	2	-2	1	-2	-4	·
Cc1nn(-c2ccccc2)c(Cl)c1C1C(C#N)=C(N)Oc2c1c(C)nn2-c1ccccc1 (centres undefined)	-14	5	27*	-3	12	-4	9
O=C(NCc1ccc2c(c1)OCO2)C(=O)NCC1OCCN1S(=O)(=O)c1ccc(Cl)cc1 (centres undefined)	0	-2	37*	0	-3	7	1
O=C(Nc1nc2c(Cl)ccc(Cl)c2s1)C1CC1	5	-11	-1	-4	1	6	·
O=C(CCNS(=O)(=O)c1ccc(OC(F)(F)F)cc1)NC1CC1	-2	5	1	-5	2	1	·
SMILES	PAD4 FP inh	HTRA1 inh	TDP2 absorb	SIAE primary	mABHD4 FP	TCR CD3 inh	TDP2 confirm
O=C1C(NS(=O)(=O)c2ccc(Cl)cc2)=C(N2CCCCC2)C(=O)c2ccccc21	-11	14	1	10	22	-3	·
O=c1c2[nH]c3ccccc3c2ncn1CCC1=CCCCC1	2	0	-7	2	1	-7	·
Cc1ccc(N(CC(=O)NC2CCCCC2)S(=O)(=O)c2c(C)noc2C)cc1	4	5	29*	5	19	-3	-3
O=C(NCC(c1ccco1)N1CCOCC1)c1c(F)cccc1F (centres undefined)	2	0	25*	1	3	5	-2
O=C(NCCCn1ccnc1)c1[nH]c(C(F)(F)F)nc1-c1ccccc1	·	·	4	1	-4	3	·
CN1C(=O)NC(c2ccccc2[N+](=O)[O-])C2=C1CC(C)(C)CC2=O (centres undefined)	-14	3	31*	1	8	6	13
O=C(NC(=S)Nc1ccccc1N1CCCC1)c1ccco1	1	·	38*	10	12	5	29*
COCC1CN(CCc2ccc(F)cc2)S(=O)(=O)c2c(OCCN3C(=O)[C@@H]4[C@H](C3=O)[C@@H]3C=C[C@H]4C3)cccc2O1 (some centres undefined)	·	·	7	1	0	-6	·
COC(=O)[C@]12CCCCC=C1N(Cc1ccc3c(c1)OCO3)C(=O)[C@H](CC(=O)NCCC(C)C)C2	·	·	-6	-4	-2	-1	·
CCOc1cc(/C=C\c2nc(O)c([N+](=O)[O-])c(=O)[nH]2)ccc1OC(C)C	0	-1	25*	-6	1	-4	2
C[n+]1cccc2c(Br)ccc([O-])c21	6	17	71*	10	11	7	37*
COc1ccc(CCNC(=O)C(NC(=O)OCc2ccccc2)C(C)C)cc1OC (centres undefined)	4	3	-6	-11	5	11	·
COc1ccc(/C(O)=C2/C(=O)C(=O)N(CC3CCCO3)C2c2cccc(OC)c2)cc1 (centres undefined)	-2	-2	8	-3	-4	4	·
O=C(NC1CCCCC1)C(c1ccc(C(F)(F)F)cc1)n1c(=O)c(-c2ccco2)nc2ccccc21 (centres undefined)	·	·	10	-13	-12	-1	·
CC(=O)Nc1ccc(NC(=O)COC(=O)c2c(-c3ccccc3)noc2C)cc1	2	2	-1	0	-2	15	·
C(=N\Nc1nncn1/N=C/c1ccco1)/c1ccco1	-6	4	55*	-1	9	2	0
COc1ccc(C)cc1S(=O)(=O)NNc1nc(C)cc(C)n1	1	8	-6	2	-8	-3	·

Assay outcomes from PubChem.
